High-throughput results as filed in PubChem BioAssay.
GRK2 aptamer HTS – compounds blocking aptamer binding on GRK2 – biochemical, human GRK2, bead flow cytometry, HTS, primary screen; Beta-adrenergic receptor kinase 1 (Homo sapiens), P25098; FAM-aptamer displacement from GRK2; inhibition of aptamer binding, % at 10 µM; actives 0.59% (n = 330,000);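 active = inhibition of aptamer binding above 40%, roughly 3 SD of noise, on plates passing a quality check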;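 also: median bead fluorescence of bound FAM aptamer so fluorescent compounds give negative values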
GPR7 antagonist – GPR7 receptor antagonists, primary screen, cell-based, fluorescence, single concentration; GPR7-expressing cells, fluorescence antagonist assay; inhibition, % at 4.4 µM; actives 1.1% (n = 290,000); AID 1861, 2009; in the data active = inhibition above about 16%, passing the limit was not always enough;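 also: cells stimulated with the agonist NPW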
DNA FID counter – compounds displacing fluorescent DNA intercalator, primary screen, artefact control for HCV NS3 helicase inhibitor project, biochemical, FID fluorescence | DNA fluorescent intercalator displacement | actives 0.17% (n = 290,000) | inhibition, % at 7.9 µM | AID 1845, 2009; in the data active = inhibition above about 37%;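 also: higher means more ethidium bromide displaced from hairpin DNA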
HCV NS3 hel inh – inhibitors of HCV NS3 helicase, primary screen, biochemical, Cy5 molecular beacon fluorescence | AID 1800, 2009 | Hepatitis C virus NS3 helicase | inhibition, % at 10.9 µM | actives 0.56% (n = 290,000) | NS3 helicase DNA unwinding;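 active = inhibition above the mean of all tested compounds plus 3 SD, set per campaign, cut at about 35% in these data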
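System: HCV NS3 helicase fragment; control set: DMSO and thioflavine S; technique: Cy5 fluorescence at 0 and 60 min, beacon hairpin quenching; reagent: beacon DNA duplex substrate plus ATP; replicates: singlicate; schedule: 1 h reaction at 25 °C, ATP-initiated; medium: MOPS buffer pH 6.5 with MgCl2, DTT, Tween20, BSA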
core dimer inh – inhibitors of HCV core protein dimerization, primary screen, biochemical, TR-FRET, high-throughput. inhibition, % at 5 µM. TR-FRET GST/Flag-core106 dimerization, 1536-well. actives 0.33% (n = 300,000);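 active = inhibition above the mean of all tested compounds plus 3 SD, set per screening campaign, cut at about 45% in these data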
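System – GST-tagged and Flag-tagged HCV core protein residues 1-106 · Repeats – one well for each compound · Technique – TR-FRET 671 and 617 nm emission · Doses – one concentration, 5 µM, in 0.5% DMSO · Times – 4 h, 22.5 °C incubation · Also added – Eu donor and XL665 acceptor anti-tag antibodies · Measure – percent inhibition of core106 dimerization signal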
DAGLB inh – DAGLB lipase inhibitors, primary screen, biochemical, fluorescence, HTS. Diacylglycerol lipase-beta (Homo sapiens), Q8NCG7. HEK293T DAGLB membrane lysate, EnzChek fluorogenic substrate. inhibition, % at 5.17 µM. actives 0.059% (n = 340,000). AID 504411, 2011; in the data active = inhibition above about 34%
Target sequence (Q8NCG7 whole entry, looked up): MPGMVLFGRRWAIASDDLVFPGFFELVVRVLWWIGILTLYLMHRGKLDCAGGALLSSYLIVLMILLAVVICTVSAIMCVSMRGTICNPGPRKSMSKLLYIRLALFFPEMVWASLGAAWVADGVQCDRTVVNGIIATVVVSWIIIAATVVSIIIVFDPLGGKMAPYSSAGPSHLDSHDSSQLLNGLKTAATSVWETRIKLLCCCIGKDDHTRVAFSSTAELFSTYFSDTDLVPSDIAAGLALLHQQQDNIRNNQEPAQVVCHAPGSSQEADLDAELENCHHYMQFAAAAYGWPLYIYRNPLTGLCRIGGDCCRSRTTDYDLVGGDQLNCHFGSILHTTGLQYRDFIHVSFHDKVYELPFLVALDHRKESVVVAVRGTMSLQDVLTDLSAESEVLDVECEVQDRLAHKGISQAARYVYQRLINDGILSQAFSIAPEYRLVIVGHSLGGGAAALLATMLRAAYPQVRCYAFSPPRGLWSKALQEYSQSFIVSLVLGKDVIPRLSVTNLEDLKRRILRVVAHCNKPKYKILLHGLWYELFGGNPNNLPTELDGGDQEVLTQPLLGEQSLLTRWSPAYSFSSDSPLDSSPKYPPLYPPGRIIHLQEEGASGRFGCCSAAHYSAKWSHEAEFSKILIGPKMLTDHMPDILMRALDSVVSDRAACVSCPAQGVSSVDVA
GRK2 inh confirm – GRK2 aptamer-displacing inhibitors, retest, confirmation, biochemical, cherry pick 1, bead flow cytometry | bead-bound GRK2, FAM-aptamer displacement | aptamer displacement, % at 10 µM | shares compounds with GRK2 aptamer HTS | actives 4% (n = 2,000) | AID 504451, 2011;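 active = aptamer displacement above 40%, near three times the noise of non-fluorescent compounds, on plates passing quality checks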;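 also: negative values mostly reflect intrinsic compound fluorescence rather than true enhancement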
Aptamer quench 1 – quenches fluorescent RNA aptamer, GRK2 hit artifact; shares compounds with GRK2 aptamer HTS; Fluorescent RNA aptamer beads, quenching, flow cytometry; active compounds read high; fluorescence change (kMESF span), kMESF (concentration not given with the values); 110 tested, under 10 active;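 active = compounds whose bead fluorescence drops by more than 37 kMESF across the dose range, marking them as dye quenchers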
FAM quench CP1 – quenches fluorescent RNA aptamer, GRK2 hit artifact; shares compounds with GRK2 aptamer HTS; Carboxyfluorescein RNA aptamer on beads, flow cytometry quenching; active compounds read low; fluorescence response (% of DMSO), % at 10 µM; 2,000 tested, under 10 active; AID 504580;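 active = compounds that quench the bead-bound fluorescent RNA probe, cutting fluorescence to under half of the solvent control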;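 also: counterscreen run without GRK2 so only probe quenching by compound is measured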
GRK2 CP2 – GRK2 aptamer-displacing inhibitors, hit retest, confirmation, biochemical, cherry pick 2, bead flow cytometry; shares compounds with GRK2 aptamer HTS; bead-bound GRK2, FAM-aptamer displacement; inhibition of aptamer binding, % at 10 µM; 360 tested, under 10 active;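 active = inhibition of aptamer binding above 40%, about triple the noise seen with nonglowing compounds, on plates passing quality control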;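 also: negative values mostly come from compounds that fluoresce themselves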
FAM quench CP2 – counter-screen for GRK2 binding hits: quenchers of fluorescent RNA aptamer; carboxyfluorescein RNA aptamer beads, flow cytometry quenching; active compounds read low; fluorescence response vs DMSO, % at 10 µM; AID 588494; 360 tested, under 10 active; shares compounds with GRK2 aptamer HTS;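 active = response vs DMSO under 50%, meaning signal dropped by over half, treated as fluorescence quencher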;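 also: labelled aptamer on streptavidin beads without GRK2 as a quench counter-screen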
Each line names hits and unclear results; the compound was inactive in the other large screens (follow-up assays come after a bar, where shown). In the library only some 2.2% were active in any assay of this set; here they are far more common.

O=C(O)c1ccc(-n2cccc2/C=C2/SC(=O)N(CC(=O)N3CCCC3)C2=O)cc1	GRK2 aptamer HTS 82 | GRK2 inh confirm 63 | Aptamer quench 1 inactive | FAM quench CP1 inactive
Cc1ccc(Nc2nc(N)nc(CSc3ncccn3)n2)cc1	none
c1ccc(-n2nnnc2NC2CCCCC2)cc1	none
Cc1c(NC(=O)c2ccco2)cccc1-c1nc2cccnc2s1	GRK2 aptamer HTS 46 | GRK2 inh confirm inactive | FAM quench CP1 inactive
CCc1sc(C(=O)Nc2cc(S(=O)(=O)N3CCOCC3)ccc2OC)cc1C	none (no result: GPR7 antagonist, DNA FID counter, HCV NS3 hel inh, core dimer inh)
O=C(O)c1ccccc1-c1c2cc(I)c(=O)c(I)c-2oc2c(I)c(O)c(I)cc12	GRK2 aptamer HTS 61 (no result: GPR7 antagonist, DNA FID counter, HCV NS3 hel inh) | GRK2 inh confirm 80 | Aptamer quench 1 inactive | FAM quench CP1 inactive
Cc1c(C(=O)O)cccc1-n1c(C)cc(/C=N/NC(=O)c2cc3ccccc3o2)c1C	GRK2 aptamer HTS 50 | GRK2 inh confirm inactive | FAM quench CP1 inactive
CC(C)c1onc(C(=O)N(C)C2CCCCC2)c1[N+](=O)[O-]	GRK2 aptamer HTS 54 | GRK2 inh confirm inactive | FAM quench CP1 inactive
Clc1cccc(CN2CCc3c([nH]c4ccccc34)C2)c1	none
Cn1c(CSCc2ccccc2)nnc1SCC(=O)Nc1nccs1	GRK2 aptamer HTS 50 | GRK2 inh confirm inactive | FAM quench CP1 inactive
COc1cccc(-n2cc(CN(C)Cc3nc(Cc4cccc(F)c4)no3)cn2)c1	none
CCOc1ccc(NC(=O)CN(C)C(=O)c2cc(-c3ccco3)nc3ccccc23)cc1OCC	none (no result: GRK2 aptamer HTS, GPR7 antagonist, DNA FID counter, HCV NS3 hel inh, core dimer inh) | GRK2 inh confirm inactive | FAM quench CP1 inactive
CCOC(=O)C1(Cc2cccc(F)c2)CCN(CC2CC2)CC1	none
COc1ccc(C(=O)Nc2ccc(Nc3ccccc3)cc2)cc1OC	GRK2 aptamer HTS 86 | GRK2 inh confirm inactive | FAM quench CP1 inactive
COc1ccc(NC(=O)CSc2nc3ccccc3c3nc4ccccc4n23)cc1	none | GRK2 inh confirm inactive | FAM quench CP1 inactive
Cc1n[nH]c(=O)c2c(NC(=O)CSc3nncn3C(C)C)oc(C)c12	none (no result: GPR7 antagonist, DNA FID counter, HCV NS3 hel inh, core dimer inh)
CC(C)C(OC(=O)C1=Cc2ccccc2OC1)C(=O)NCC1CCCO1 (centres undefined)	none (no result: GRK2 aptamer HTS, GPR7 antagonist, DNA FID counter, HCV NS3 hel inh, core dimer inh)
CCC(CC)NCc1ccc2c(c1)c1ccccc1n2CC	none
CC(C)Nc1nc(Cl)nc(Nc2ccccc2)n1	none
Fc1cccc(Nc2ncnc3sc4c(c23)CCC4)c1	GRK2 aptamer HTS 94 | GRK2 CP2 inactive | FAM quench CP2 inactive
O=C(Cc1cccs1)Nc1nc2c(ccc3ccccc32)s1	none | GRK2 CP2 inactive | FAM quench CP2 inactive
Cc1cccc(CN2CCc3c(OCC(=O)N4CCCc5ccccc54)cccc3C2=O)c1	none
O=C1/C(=C/c2ccco2)SC(=S)N1CC1CCCO1 (centres undefined)	none (no result: DAGLB inh)
Cn1ccnc1Sc1ccc(/C=N/NC(=O)c2ccccc2[N+](=O)[O-])cc1[N+](=O)[O-]	none
CCCn1cnc2cc(NCc3ccc(Br)cc3)ccc21	none | GRK2 inh confirm inactive | FAM quench CP1 inactive
CN(C)S(=O)(=O)c1ccc(N2CCCC2)c(C(=O)Nc2nc3c(ccc4ccccc43)s2)c1	none | GRK2 CP2 inactive | FAM quench CP2 inactive
C[C@H](NC(=O)c1ncn2c1C(=O)NC[C@@H]2C)C(=O)OC(C)(C)C	none (no result: GRK2 aptamer HTS, GPR7 antagonist, DNA FID counter, HCV NS3 hel inh, core dimer inh)
Cc1ccc(-n2ncc(C(=O)O)c2C2CCN(C(=O)OC(C)(C)C)CC2)cc1	GRK2 aptamer HTS 43.0 | GRK2 inh confirm inactive | FAM quench CP1 inactive
COc1ccc(-c2nn(-c3ccccc3)cc2/C=C2/SC(=S)N(CCC(=O)O)C2=O)c(C)c1	GRK2 aptamer HTS 80 | GRK2 inh confirm inactive | FAM quench CP1 inactive
O=Cc1nc(-c2ccccc2Cl)n2ccccc12	GRK2 aptamer HTS 45.0 | GRK2 inh confirm inactive | FAM quench CP1 inactive
Cc1c(NC(=O)C(C)OC(=O)c2cccc(S(=O)(=O)N3CCOCC3)c2)c(=O)n(-c2ccccc2)n1C (centres undefined)	GRK2 aptamer HTS 76 (no result: DAGLB inh) | GRK2 inh confirm inactive | FAM quench CP1 inactive
Cc1cccc(NC(=O)CCS(=O)(=O)c2ccc(Cl)cc2)c1	none | GRK2 CP2 inactive | FAM quench CP2 inactive
COc1ccc(OC(=O)c2cnn(-c3ccccc3)c2C)cc1	GRK2 aptamer HTS 44.0 | GRK2 inh confirm inactive | FAM quench CP1 inactive
Cc1cc(C(=O)NC2CCCc3ccccc32)ccc1[N+](=O)[O-] (centres undefined)	none
CC(Sc1nnc2n1CCCCC2)C(=O)Nc1cccc(S(=O)(=O)N2CCOCC2)c1 (centres undefined)	none (no result: GRK2 aptamer HTS, GPR7 antagonist, DNA FID counter, HCV NS3 hel inh, core dimer inh)
Cc1nn(C)c(C(=O)N2CCc3ccccc32)c1Br	GRK2 aptamer HTS 41.0 | GRK2 CP2 inactive | FAM quench CP2 inactive
NS(=O)(=O)c1ccc(CCNC(=O)c2ccccc2-c2ccccc2)cc1	GRK2 aptamer HTS 82 | GRK2 inh confirm inactive | FAM quench CP1 inactive
O=C(COc1ccc2c(c1)OCO2)Nc1ccccc1F	none
CC1Sc2ccc(S(=O)(=O)CCC(=O)N3CCc4ccccc43)cc2NC1=O (centres undefined)	none | GRK2 CP2 inactive | FAM quench CP2 inactive
O=C(O)c1cccc(Nc2c3ccccc3nc3ccccc23)c1	GRK2 aptamer HTS 51.0 | GRK2 inh confirm inactive | FAM quench CP1 inactive
CCN(CC)CC#CCOC(c1ccccc1)c1ccccc1	GRK2 aptamer HTS 79 | GRK2 inh confirm inactive | FAM quench CP1 inactive
Cc1cccc(N(CC(N)=O)S(C)(=O)=O)c1C	none | GRK2 inh confirm inactive | FAM quench CP1 inactive
CC(C)CCn1c(COc2ccccc2)n[nH]c1=S	GRK2 aptamer HTS 53 | GRK2 inh confirm inactive | FAM quench CP1 inactive
